In ChEMBL document CHEMBL1145176, “Somatostatin receptor 1 selective analogues: 2. N(alpha)-Methylated scan” (J Med Chem, 2005):
“And” between values parts separate entries of the source, which are not always exact repeats. Identical values can stand only once. Positions of bridges follow the written chain, without caps; N, C: chain ends. Non-standard residues stand in square brackets, D forms with d. Residues, ends and D or L forms follow the SMILES beside them. NMePhe(4-CH2NHiPr) = CN[C@@H](Cc1ccc(CNC(C)C)cc1)C(=O)O; Phe(4-CH2NHiPr) = CC(C)NCc1ccc(C[C@H](N)C(=O)O)cc1

Key:
[1] = molecular target: Somatostatin receptor type 1 (Homo sapiens, UniProt P30872); assay: Inhibition of [Leu8,D-Trp22,125I-Tyr25]SRIF-28 binding to human somatostatin receptor type 1
[2] = molecular target: Somatostatin receptor type 2 (Homo sapiens, UniProt P30874); assay: Inhibition of [Leu8,D-Trp22,125I-Tyr25]SRIF-28 binding to human somatostatin receptor type 2
[3] = molecular target: Somatostatin receptor type 3 (Homo sapiens, UniProt P32745); assay: Inhibition of [Leu8,D-Trp22,125I-Tyr25]SRIF-28 binding to human somatostatin receptor type 3
[4] = molecular target: Somatostatin receptor type 4 (Homo sapiens, UniProt P31391); assay: Inhibition of [Leu8,D-Trp22,125I-Tyr25]SRIF-28 binding to human somatostatin receptor type 4
[5] = molecular target: Somatostatin receptor type 5 (Homo sapiens, UniProt P35346); assay: Inhibition of [Leu8,D-Trp22,125I-Tyr25]SRIF-28 binding to human somatostatin receptor type 5
CHO-K1 [6] = assay: Concentration for inhibition of forskolin-stimulated cAMP accumulation in CCL39 cells; type: functional, cell-based, Cricetulus griseus
Method in brief: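 CCL39 cells stably expressing human sst1, seeded in poly-D-lysine-coated 96-well plates at 2 × 10^4 cells/well, grown 24 h. Preincubated 30 min at 37 °C in medium with 0.5 mM IBMX, then 30 min at 37 °C with 0.5 mM IBMX, 7.5 µM forskolin and varying peptide concentrations. Lysed; cAMP measured by scintillation proximity assay. Three independent experiments in triplicate; EC50 from concentration-response curves.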

CHO-K1 [7] = assay: Inhibition of forskolin-stimulated cAMP accumulation in CCL39 cells; type: functional, Cricetulus griseus
Method in brief: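 CCL39 cells stably expressing human sst1 were seeded at 2 × 10^4 cells/well on poly-D-lysine plates and grown 24 h. Cells were preincubated 30 min at 37 °C with 0.5 mM IBMX, then exposed 30 min at 37 °C to IBMX ± 7.5 µM forskolin plus graded compound concentrations. Lysate cAMP was read by scintillation proximity assay and expressed as % forskolin-stimulated level. EC50 came from three independent experiments in triplicate, with SRIF-28 as positive control.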

Chain of Somatostatin receptor type 5 (P35346 whole entry): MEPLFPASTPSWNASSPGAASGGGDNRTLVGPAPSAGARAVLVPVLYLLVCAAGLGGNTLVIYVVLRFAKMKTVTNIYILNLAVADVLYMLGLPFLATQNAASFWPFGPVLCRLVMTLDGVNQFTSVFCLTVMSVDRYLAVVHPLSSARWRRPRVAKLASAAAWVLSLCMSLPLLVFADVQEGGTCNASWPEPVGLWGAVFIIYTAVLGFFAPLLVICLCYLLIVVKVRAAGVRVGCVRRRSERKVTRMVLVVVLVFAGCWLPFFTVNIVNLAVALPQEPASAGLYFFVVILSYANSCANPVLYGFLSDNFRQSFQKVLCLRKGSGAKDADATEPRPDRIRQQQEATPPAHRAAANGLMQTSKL
Chain of Somatostatin receptor type 1 (P30872 whole entry): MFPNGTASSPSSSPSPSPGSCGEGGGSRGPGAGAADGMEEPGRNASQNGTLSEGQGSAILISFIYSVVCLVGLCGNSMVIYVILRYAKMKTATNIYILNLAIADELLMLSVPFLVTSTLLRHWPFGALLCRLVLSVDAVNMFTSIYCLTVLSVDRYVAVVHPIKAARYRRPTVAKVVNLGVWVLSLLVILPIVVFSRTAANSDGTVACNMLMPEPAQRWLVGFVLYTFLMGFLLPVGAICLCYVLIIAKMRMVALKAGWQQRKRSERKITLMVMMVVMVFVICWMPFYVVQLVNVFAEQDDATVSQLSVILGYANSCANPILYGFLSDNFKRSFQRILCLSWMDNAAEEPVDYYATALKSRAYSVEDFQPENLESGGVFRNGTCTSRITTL
Chain of Somatostatin receptor type 2 (P30874 whole entry): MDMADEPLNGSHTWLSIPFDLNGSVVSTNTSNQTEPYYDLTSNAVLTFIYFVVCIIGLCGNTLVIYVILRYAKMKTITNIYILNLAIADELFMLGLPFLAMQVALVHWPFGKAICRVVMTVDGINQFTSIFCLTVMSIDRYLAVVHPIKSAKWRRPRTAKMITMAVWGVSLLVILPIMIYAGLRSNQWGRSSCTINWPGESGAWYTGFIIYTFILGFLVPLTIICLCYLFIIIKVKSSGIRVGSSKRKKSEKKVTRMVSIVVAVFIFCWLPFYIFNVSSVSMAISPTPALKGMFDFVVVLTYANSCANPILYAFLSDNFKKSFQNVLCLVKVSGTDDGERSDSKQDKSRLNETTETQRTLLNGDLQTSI
Chain of Somatostatin receptor type 4 (P31391 whole entry): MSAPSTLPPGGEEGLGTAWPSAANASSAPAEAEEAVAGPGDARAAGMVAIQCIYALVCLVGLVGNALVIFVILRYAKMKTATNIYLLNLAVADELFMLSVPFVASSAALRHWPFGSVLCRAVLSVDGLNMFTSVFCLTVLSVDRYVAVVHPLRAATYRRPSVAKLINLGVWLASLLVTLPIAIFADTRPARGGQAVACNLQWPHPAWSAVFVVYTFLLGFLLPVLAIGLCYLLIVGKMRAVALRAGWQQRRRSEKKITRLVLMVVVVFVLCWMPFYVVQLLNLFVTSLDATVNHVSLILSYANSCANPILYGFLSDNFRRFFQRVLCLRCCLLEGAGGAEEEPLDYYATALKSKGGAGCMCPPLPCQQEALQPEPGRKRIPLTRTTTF
Chain of Somatostatin receptor type 3 (P32745 whole entry): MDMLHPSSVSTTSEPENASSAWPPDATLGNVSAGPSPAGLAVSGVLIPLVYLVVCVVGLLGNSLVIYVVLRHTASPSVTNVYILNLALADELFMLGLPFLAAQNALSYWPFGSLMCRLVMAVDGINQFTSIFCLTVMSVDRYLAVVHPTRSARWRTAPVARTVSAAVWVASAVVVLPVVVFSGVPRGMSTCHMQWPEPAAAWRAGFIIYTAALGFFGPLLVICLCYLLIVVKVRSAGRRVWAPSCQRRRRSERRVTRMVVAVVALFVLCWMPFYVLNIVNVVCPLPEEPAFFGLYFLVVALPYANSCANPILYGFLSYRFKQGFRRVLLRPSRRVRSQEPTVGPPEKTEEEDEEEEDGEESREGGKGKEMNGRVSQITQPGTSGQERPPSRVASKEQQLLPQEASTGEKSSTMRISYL

Structure (SMILES) | IC50 [1] | IC50 [2] | IC50 [3] | IC50 [4] | IC50 [5] | EC50 (CHO-K1 [6]) | Inhibition (CHO-K1 [7])
CC(C)NCc1ccc(C[C@@H]2NC(=O)[C@@H](Cc3ccc4ccccc4c3)NC(=O)[C@H](Cc3ccccc3)NC(=O)[C@H](Cc3ccccc3)NC(=O)[C@H](CCCCN)NC(=O)[C@@H](N)CSSC[C@@H](C(=O)O)NC(=O)[C@H](CO)N(C)C(=O)[C@H]([C@@H](C)O)NC(=O)[C@H](Cc3ccccc3)NC(=O)[C@H]([C@@H](C)O)NC2=O)cc1 | 71 nM | > 1000 nM | > 1000 nM | > 1000 nM | > 1000 nM |  | 
CN[C@H]1CSSC[C@@H](C(=O)O)NC(=O)[C@H](CO)NC(=O)[C@H]([C@@H](C)O)NC(=O)[C@H](Cc2ccccc2)NC(=O)[C@H]([C@@H](C)O)NC(=O)[C@H](Cc2ccc(CNC(C)C)cc2)NC(=O)[C@@H](Cc2c[nH]c3ccccc23)NC(=O)[C@H](Cc2ccccc2)NC(=O)[C@H](Cc2ccccc2)NC(=O)[C@H](CCCCN)NC1=O | 14 nM | > 1000 nM | > 1000 nM | > 1000 nM | > 1000 nM |  | 
CC(C)NCc1ccc(C[C@@H]2NC(=O)[C@@H](Cc3c[nH]c4ccccc34)NC(=O)[C@H](Cc3ccccc3)NC(=O)[C@H](Cc3ccccc3)NC(=O)[C@H](CCCCN)NC(=O)[C@@H](N)CSSC[C@@H](C(=O)O)NC(=O)[C@H](CO)NC(=O)[C@H]([C@@H](C)O)N(C)C(=O)[C@H](Cc3ccccc3)NC(=O)[C@H]([C@@H](C)O)NC2=O)cc1 | 75 nM | > 1000 nM | > 1000 nM | > 1000 nM | > 1000 nM |  | 
CC(C)NCc1ccc(C[C@@H]2NC(=O)[C@@H](Cc3ccc4ccccc4c3)N(C)C(=O)[C@H](Cc3ccccc3)NC(=O)[C@H](Cc3ccccc3)NC(=O)[C@H](CCCCN)NC(=O)[C@@H](N)CSSC[C@@H](C(=O)O)NC(=O)[C@H](CO)NC(=O)[C@H]([C@@H](C)O)NC(=O)[C@H](Cc3ccccc3)NC(=O)[C@H]([C@@H](C)O)NC2=O)cc1 | 325 nM | > 1000 nM | > 1000 nM | > 1000 nM | > 1000 nM |  | 
CC(C)NCc1ccc(C[C@@H]2NC(=O)[C@@H](Cc3ccc4ccccc4c3)NC(=O)[C@H](Cc3ccccc3)NC(=O)[C@H](Cc3ccccc3)NC(=O)[C@H](CCCCN)NC(=O)[C@@H](N)CSSC[C@@H](C(=O)O)NC(=O)[C@H](CO)NC(=O)[C@H]([C@@H](C)O)NC(=O)[C@H](Cc3ccccc3)N(C)C(=O)[C@H]([C@@H](C)O)NC2=O)cc1 | 583 nM | > 1000 nM | > 1000 nM | > 1000 nM | > 1000 nM |  | 
CC(C)NCc1ccc(C[C@@H]2NC(=O)[C@H](N(C)C(=O)c3ccc4ccccc4c3)NC(=O)[C@H](Cc3ccccc3)NC(=O)[C@H](Cc3ccccc3)NC(=O)[C@H](CCCCN)NC(=O)[C@@H](N)CSSC[C@@H](C(=O)O)NC(=O)[C@H](CO)NC(=O)[C@H]([C@@H](C)O)NC(=O)[C@H](Cc3ccc(O)cc3)NC(=O)[C@H]([C@@H](C)O)NC2=O)cc1 | 3.3 nM | > 1000 nM | > 1000 nM | 562 nM | > 1000 nM |  | 
CC(C)NCc1ccc(C[C@@H]2NC(=O)[C@@H](Cc3ccc4ccccc4c3)NC(=O)[C@H](Cc3ccccc3)NC(=O)[C@H](Cc3ccccc3)NC(=O)[C@H](CCCCN)NC(=O)[C@@H](N)CSSC[C@@H](C(=O)O)NC(=O)[C@H](CO)NC(=O)[C@H]([C@@H](C)O)NC(=O)[C@H](Cc3ccccc3)NC(=O)[C@H]([C@@H](C)O)N(C)C2=O)cc1 | > 1000 nM | > 1000 nM | > 1000 nM | > 1000 nM | > 1000 nM |  | 
CC(C)NCc1ccc(C[C@@H]2NC(=O)[C@@H](Cc3ccc4ccccc4c3)NC(=O)[C@H](Cc3ccccc3)NC(=O)[C@H](Cc3ccccc3)NC(=O)[C@H](CCCCN)NC(=O)[C@@H](N)CSSC[C@@H](C(=O)O)NC(=O)[C@H](CO)NC(=O)[C@H]([C@@H](C)O)N(C)C(=O)[C@H](Cc3ccccc3)NC(=O)[C@H]([C@@H](C)O)NC2=O)cc1 | 176 nM | > 1000 nM | > 1000 nM | 417 nM | > 1000 nM |  | 
CC(C)NCc1ccc(C[C@@H]2NC(=O)[C@@H](Cc3ccc4ccccc4c3)NC(=O)[C@H](Cc3ccccc3)NC(=O)[C@H](Cc3ccccc3)NC(=O)[C@H](CCCCN)NC(=O)[C@@H](N)CSSC[C@@H](C(=O)O)N(C)C(=O)[C@H](CO)NC(=O)[C@H]([C@@H](C)O)NC(=O)[C@H](Cc3ccccc3)NC(=O)[C@H]([C@@H](C)O)NC2=O)cc1 | 260 nM | > 1000 nM | > 1000 nM | > 1000 nM | > 1000 nM |  | 
CC(C)NCc1ccc(C[C@@H]2NC(=O)[C@@H](Cc3ccc4ccccc4c3)NC(=O)[C@H](Cc3ccccc3)N(C)C(=O)[C@H](Cc3ccccc3)NC(=O)[C@H](CCCCN)NC(=O)[C@@H](N)CSSC[C@@H](C(=O)O)NC(=O)[C@H](CO)NC(=O)[C@H]([C@@H](C)O)NC(=O)[C@H](Cc3ccccc3)NC(=O)[C@H]([C@@H](C)O)NC2=O)cc1 | > 1000 nM | > 1000 nM | > 1000 nM | > 1000 nM | > 1000 nM |  | 
CC(C)NCc1ccc(C[C@@H]2NC(=O)[C@H](N(C)C(=O)c3ccc4ccccc4c3)NC(=O)[C@H](Cc3ccccc3)NC(=O)[C@H](Cc3ccccc3)NC(=O)[C@H](CCCCN)NC(=O)[C@@H](N)CSSC[C@@H](C(=O)O)NC(=O)[C@H](CO)NC(=O)[C@H]([C@@H](C)O)NC(=O)[C@H](Cc3ccc(O)c(I)c3)NC(=O)[C@H]([C@@H](C)O)NC2=O)cc1 | 6.7 nM | > 1000 nM | 536 nM | 435 nM | > 1000 nM |  | 
CSCC[C@H](NC(=O)[C@H](C)NC(=O)[C@@H]1CCCN1C(=O)[C@H](CC(N)=O)NC(=O)[C@H](CO)NC(=O)[C@H](CC(N)=O)NC(=O)[C@H](C)NC(=O)[C@@H](N)CO)C(=O)N[C@@H](C)C(=O)N1CCC[C@H]1C(=O)N[C@@H](CCCNC(=N)N)C(=O)N[C@@H](CCC(=O)O)C(=O)N[C@@H](CCCNC(=N)N)C(=O)N[C@@H](CCCCN)C(=O)N[C@@H](C)C(=O)NCC(=O)N[C@H]1CSSC[C@@H](C(=O)O)NC(=O)[C@H](CO)NC(=O)[C@H]([C@@H](C)O)NC(=O)[C@H](Cc2ccccc2)NC(=O)[C@H]([C@@H](C)O)NC(=O)[C@H](CCCCN)NC(=O)[C@H](Cc2c[nH]c3ccccc23)NC(=O)[C@H](Cc2ccccc2)NC(=O)[C@H](Cc2ccccc2)NC(=O)[C@H](CC(N)=O)NC(=O)[C@H](CCCCN)NC1=O [listing 1 of 2 here] |  |  |  |  |  | 0.18 nM and 0.77 nM | 
CSCC[C@H](NC(=O)[C@H](C)NC(=O)[C@@H]1CCCN1C(=O)[C@H](CC(N)=O)NC(=O)[C@H](CO)NC(=O)[C@H](CC(N)=O)NC(=O)[C@H](C)NC(=O)[C@@H](N)CO)C(=O)N[C@@H](C)C(=O)N1CCC[C@H]1C(=O)N[C@@H](CCCNC(=N)N)C(=O)N[C@@H](CCC(=O)O)C(=O)N[C@@H](CCCNC(=N)N)C(=O)N[C@@H](CCCCN)C(=O)N[C@@H](C)C(=O)NCC(=O)N[C@H]1CSSC[C@@H](C(=O)O)NC(=O)[C@H](CO)NC(=O)[C@H]([C@@H](C)O)NC(=O)[C@H](Cc2ccccc2)NC(=O)[C@H]([C@@H](C)O)NC(=O)[C@H](CCCCN)NC(=O)[C@H](Cc2c[nH]c3ccccc23)NC(=O)[C@H](Cc2ccccc2)NC(=O)[C@H](Cc2ccccc2)NC(=O)[C@H](CC(N)=O)NC(=O)[C@H](CCCCN)NC1=O [listing 2 of 2 here] |  |  |  |  |  |  | >81% and >49%
CC(C)NCc1ccc(C[C@@H]2NC(=O)[C@H](Cc3c[nH]c4ccccc34)NC(=O)[C@H](Cc3ccccc3)NC(=O)[C@H](Cc3ccccc3)NC(=O)[C@H](CCCCN)NC(=O)[C@@H](N)CSSC[C@@H](C(=O)O)NC(=O)[C@H](CO)NC(=O)[C@H]([C@@H](C)O)NC(=O)[C@H](Cc3ccc(O)cc3)NC(=O)[C@H]([C@@H](C)O)NC2=O)cc1 (H-CKFFW[Phe(4-CH2NHiPr)]TYTSC-OH; disulfide 1-11) | 15 nM | > 1000 nM | > 1000 nM | 384 nM | > 1000 nM |  | 
CC(C)NCc1ccc(C[C@H]2C(=O)N[C@@H]([C@@H](C)O)C(=O)N[C@@H](Cc3ccccc3)C(=O)N[C@@H]([C@@H](C)O)C(=O)N[C@@H](CO)C(=O)N[C@H](C(=O)O)CSSC[C@H](N)C(=O)N[C@@H](CCCCN)C(=O)N[C@@H](Cc3ccccc3)C(=O)N[C@@H](Cc3ccccc3)C(=O)N[C@H](Cc3c[nH]c4ccccc34)C(=O)N2C)cc1 (H-CKFF[dW][NMePhe(4-CH2NHiPr)]TFTSC-OH; disulfide 1-11) | 10 nM | > 1000 nM | 1030 nM | 226 nM | > 1000 nM |  | 
